{"source": "paper PMC4460194", "about": "(Current Therapeutic Research, Clinical and Experimental, 2015)", "key": {"[1]": {"conditions": "animal studies, tissue distribution; cited from earlier work"}, "[2]": {"tested_on": "albumin and alpha-1-acid glycoprotein", "conditions": "primarily to albumin and alpha-1-acid glycoprotein; cited from earlier work"}, "[3]": {"assay": "Single-dose pharmacokinetic study of pitavastatin calcium tablets", "assay_type": "in vivo, human (healthy Chinese volunteers)", "conditions": "for half-life / AUC(0-inf) / AUC(0-t) / Tmax / Vd / clearance / Cmax: human, plasma", "procedure,_shortened": "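Randomized 3-way crossover in healthy Chinese volunteers (6 male, 6 female) with 5-day washouts. Single oral 1, 2 or 4 mg tablets were given after a 12-h fast with 200 mL water; meals at 4 and 10 h. Venous samples were taken predose and from 0.25 to 36 h. Heparinised plasma was analysed by LC-MS/MS (0.287–287 ng/mL). Noncompartmental analysis: Cmax/Tmax observed; AUC0–t by linear trapezoidal rule; AUC0–∞ = AUC0–t + Ct/λ.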"}, "[4]": {"assay_type": "in vivo, human (healthy Chinese volunteers)", "conditions": "for Cav: 2 mg multiple dose", "procedure,_shortened": "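Healthy Chinese volunteers (18–27 years, BMI 19–24) took a 2-mg tablet of the test compound orally once daily for 6 days. Predose samples were taken on days 3–5. On day 6, samples were taken predose and from 0.25 to 48 h. Heparinised plasma was stored at –20°C and extracted into diethyl ether-dichloromethane. LC-MS/MS range was 0.287–287 ng/mL. Noncompartmental analysis; accumulation index = AUC(multiple-dose)/AUC(single-dose).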"}, "[5]": {"assay": "Stability tests of the analyte in human plasma", "assay_type": "in vitro ADME"}, "[6]": {"conditions": "OATP 388GA + 388GG mutant group vs 388AA wild-type group; cited from earlier work"}, "[7]": {"conditions": "did not convert to Pi-LAC; cited from earlier work"}, "Tolerability assessment": {"assay": "Tolerability assessment", "assay_type": "in vivo, human (healthy Chinese volunteers)", "conditions": "single doses of 1 mg, 2 mg, or 4 mg and multiple doses of 2 mg once daily for 6 days, all subjects"}, "[8]": {"conditions": "multiple dose 2 mg once daily for 6 days, n = 11, mean (SD)"}}, "note": "Where two headings read alike, the source gives them in different places.", "data": [{"smiles": "O=C(O)C[C@H](O)C[C@H](O)/C=C/c1c(C2CC2)nc2ccccc2c1-c1ccc(F)cc1", "note": "[pitavastatin]", "values": [{"measurement": "liver levels relative to plasma", "setting": "[1]", "value": "approximately 54 times"}, {"measurement": "protein binding ratio", "setting": "[2]", "value": 96, "unit": "%"}, {"measurement": "half-life", "setting": "[3]; both, oral", "value": "~10", "unit": "h"}, {"measurement": "AUC(0-inf)", "setting": "[3]; both, oral, 1 mg", "value": 206, "unit": "ng·h/mL"}, {"measurement": "AUC(0-t)", "setting": "[3]; both, oral, 1 mg", "value": 190, "unit": "ng·h/mL"}, {"measurement": "Tmax", "setting": "[3]; both, oral, 1 mg", "value": 0.63, "unit": "h"}, {"measurement": "Vd", "setting": "[3]; both, oral, 1 mg", "value": 79.9, "unit": "L"}, {"measurement": "clearance", "setting": "[3]; both, oral, 1 mg", "value": 84.8, "unit": "mL/min"}, {"measurement": "half-life", "setting": "[3]; both, oral, 1 mg", "value": 11, "unit": "h"}, {"measurement": "AUC(0-inf)", "setting": "[3]; both, oral, 2 mg", "value": 321, "unit": "ng·h/mL"}, {"measurement": "AUC(0-t)", "setting": "[3]; both, oral, 2 mg", "value": 308, "unit": "ng·h/mL"}, {"measurement": "Tmax", "setting": "[3]; both, oral, 2 mg", "value": 0.65, "unit": "h"}, {"measurement": "Vd", "setting": "[3]; both, oral, 2 mg", "value": 86.9, "unit": "L"}, {"measurement": "clearance", "setting": "[3]; both, oral, 2 mg", "value": 108, "unit": "mL/min"}, {"measurement": "half-life", "setting": "[3]; both, oral, 2 mg", "value": 9.52, "unit": "h"}, {"measurement": "AUC(0-inf)", "setting": "[3]; both, oral, 4 mg", "value": 828, "unit": "ng·h/mL"}, {"measurement": "AUC(0-t)", "setting": "[3]; both, oral, 4 mg", "value": 785, "unit": "ng·h/mL"}, {"measurement": "Tmax", "setting": "[3]; both, oral, 4 mg", "value": 0.79, "unit": "h"}, {"measurement": "Vd", "setting": "[3]; both, oral, 4 mg", "value": 72.5, "unit": "L"}, {"measurement": "clearance", "setting": "[3]; both, oral, 4 mg", "value": 85.5, "unit": "mL/min"}, {"measurement": "half-life", "setting": "[3]; both, oral, 4 mg", "value": 10.4, "unit": "h"}, {"measurement": "Tmax", "setting": "[3]; both, po", "value": "≤ 1", "unit": "h"}, {"measurement": "Cmax", "setting": "[3]; both, po, 1 mg", "value": 66.8, "unit": "ng/mL"}, {"measurement": "Cmax", "setting": "[3]; both, po, 2 mg", "value": 106, "unit": "ng/mL"}, {"measurement": "Cmax", "setting": "[3]; both, po, 4 mg", "value": 233, "unit": "ng/mL"}, {"measurement": "AUC(0-t)", "setting": "[3]; female, oral, 1 mg", "value": 204, "unit": "ng·h/mL"}, {"measurement": "Cmax", "setting": "[3]; female, oral, 1 mg", "value": 71, "unit": "ng/mL"}, {"measurement": "Tmax", "setting": "[3]; female, oral, 1 mg", "value": 0.67, "unit": "h"}, {"measurement": "Vd", "setting": "[3]; female, oral, 1 mg", "value": 73.3, "unit": "L"}, {"measurement": "clearance", "setting": "[3]; female, oral, 1 mg", "value": 77.5, "unit": "mL/min"}, {"measurement": "half-life", "setting": "[3]; female, oral, 1 mg", "value": 9.69, "unit": "h"}, {"measurement": "AUC(0-t)", "setting": "[3]; female, oral, 2 mg", "value": 330, "unit": "ng·h/mL"}, {"measurement": "Cmax", "setting": "[3]; female, oral, 2 mg", "value": 114, "unit": "ng/mL"}, {"measurement": "Tmax", "setting": "[3]; female, oral, 2 mg", "value": 0.67, "unit": "h"}, {"measurement": "Vd", "setting": "[3]; female, oral, 2 mg", "value": 87.5, "unit": "L"}, {"measurement": "clearance", "setting": "[3]; female, oral, 2 mg", "value": 102, "unit": "mL/min"}, {"measurement": "half-life", "setting": "[3]; female, oral, 2 mg", "value": 9.95, "unit": "h"}, {"measurement": "Cmax", "setting": "[3]; female, oral, 4 mg", "value": 253, "unit": "ng/mL"}, {"measurement": "Tmax", "setting": "[3]; female, oral, 4 mg", "value": 0.9, "unit": "h"}, {"measurement": "Vd", "setting": "[3]; female, oral, 4 mg", "value": 72.7, "unit": "L"}, {"measurement": "clearance", "setting": "[3]; female, oral, 4 mg", "value": 83, "unit": "mL/min"}, {"measurement": "half-life", "setting": "[3]; female, oral, 4 mg", "value": 11.8, "unit": "h"}, {"measurement": "AUC(0-t)", "setting": "[3]; male, oral, 1 mg", "value": 176, "unit": "ng·h/mL"}, {"measurement": "Cmax", "setting": "[3]; male, oral, 1 mg", "value": 62.6, "unit": "ng/mL"}, {"measurement": "Tmax", "setting": "[3]; male, oral, 1 mg", "value": 0.58, "unit": "h"}, {"measurement": "Vd", "setting": "[3]; male, oral, 1 mg", "value": 86.4, "unit": "L"}, {"measurement": "clearance", "setting": "[3]; male, oral, 1 mg", "value": 92, "unit": "mL/min"}, {"measurement": "half-life", "setting": "[3]; male, oral, 1 mg", "value": 12.3, "unit": "h"}, {"measurement": "AUC(0-t)", "setting": "[3]; male, oral, 2 mg", "value": 286, "unit": "ng·h/mL"}, {"measurement": "Cmax", "setting": "[3]; male, oral, 2 mg", "value": 98.4, "unit": "ng/mL"}, {"measurement": "Tmax", "setting": "[3]; male, oral, 2 mg", "value": 0.63, "unit": "h"}, {"measurement": "Vd", "setting": "[3]; male, oral, 2 mg", "value": 86.4, "unit": "L"}, {"measurement": "clearance", "setting": "[3]; male, oral, 2 mg", "value": 114, "unit": "mL/min"}, {"measurement": "half-life", "setting": "[3]; male, oral, 2 mg", "value": 9.08, "unit": "h"}, {"measurement": "AUC(0-t)", "setting": "[3]; male, oral, 4 mg", "value": 690, "unit": "ng·h/mL"}, {"measurement": "Cmax", "setting": "[3]; male, oral, 4 mg", "value": 209, "unit": "ng/mL"}, {"measurement": "Tmax", "setting": "[3]; male, oral, 4 mg", "value": 0.65, "unit": "h"}, {"measurement": "Vd", "setting": "[3]; male, oral, 4 mg", "value": 72.2, "unit": "L"}, {"measurement": "clearance", "setting": "[3]; male, oral, 4 mg", "value": 98.5, "unit": "mL/min"}, {"measurement": "half-life", "setting": "[3]; male, oral, 4 mg", "value": 8.72, "unit": "h"}, {"measurement": "correlation coefficient of dose-proportionality linear regression for AUC0−t", "setting": "[3]; single dosing 1 mg, 2 mg, 4 mg", "value": 0.92}, {"measurement": "correlation coefficient of dose-proportionality linear regression for AUC0−∞", "setting": "[3]; single dosing 1 mg, 2 mg, 4 mg", "value": 0.91}, {"measurement": "correlation coefficient of dose-proportionality linear regression for Cmax", "setting": "[3]; single dosing 1 mg, 2 mg, 4 mg", "value": 0.86}, {"measurement": "accumulation index (Cmax, multiple-dose/Cmax, single-dose)", "setting": "[4]; 2 mg multiple dose vs 2 mg single dose, mean (SD)", "value": "0.85 (0.23)"}, {"measurement": "accumulation index (AUC)", "setting": "[4]; 2 mg multiple dose vs 2 mg single dose, ratio of AUC, mean (SD)", "value": "0.98 (0.28)"}, {"measurement": "Cav", "setting": "[4]; female (n = 6), mean (SD)", "value": "11.65 (6.58) ng/mL"}, {"measurement": "Cav", "setting": "[4]; male (n = 5), mean (SD)", "value": "10.32 (1.86) ng/mL"}, {"measurement": "steady state of plasma pitavastatin concentration achieved", "setting": "[4]; 2 mg once daily, day of multiple dosing", "value": "~4", "unit": "days"}, {"measurement": "Cav (steady-state concentration)", "setting": "[4]; [8]", "value": "11.05 (4.85) ng/mL"}, {"measurement": "Cmin (steady-state trough concentration)", "setting": "[4]; [8]", "value": "2.58 (0.92) ng/mL"}, {"measurement": "stability in human plasma", "setting": "[5]; after 3 freeze-thaw cycles (80°C to room temperature)", "value": "stable"}, {"measurement": "stability in human plasma", "setting": "[5]; at −20°C for 80 days", "value": "stable"}, {"measurement": "stability of processed samples", "setting": "[5]; processed samples at room temperature for 8 hours", "value": "stable"}, {"measurement": "AUC higher than wild type", "setting": "[6]", "value": "about 80%"}, {"measurement": "Cmax higher than wild type", "setting": "[6]", "value": "~71", "unit": "%"}, {"measurement": "oral elimination lower than wild type", "setting": "[6]", "value": "about 35%"}, {"measurement": "stability in human plasma (conversion to Pi-LAC)", "setting": "[7]", "value": "stable"}, {"measurement": "tolerability", "setting": "Tolerability assessment", "value": "well tolerated"}]}]}
